Broadly, the IC50 is the concentration at which inhibition is half-maximal.

The text below walks through data of publication PMC6178977 (Advanced functional materials, 2017).

One data set has as its system HCT116 cells. Put plainly: In vitro cytotoxicity, 72 h treatment. It counts as cell-based. The following applies: Homo sapiens, HCT-116, 72 h.
Another data set relates to Colo 205 cells. Put plainly: In vitro cytotoxicity, 72 h treatment. The format is cell-based. The following applies: Homo sapiens, COLO 205, 72 h.
In data set [1] the test system is subcutaneous HCT-116 xenograft. Put plainly: Tumor regression in subcutaneous HCT-116 xenograft model. It counts as in vivo, mice.
The conditions of data set [2]: cited from earlier work.
Data set [3] is described as follows: Pyrene fluorescence assay. It counts as physicochemical. Put shortly:
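Pyrene served as fluorescent probe across a dilution series of polypeptide or conjugate. The I₁/I₃ ratio (370−373 nm peak over 381−384 nm peak) was plotted against polypeptide concentration. CAC was taken from the sigmoidal transition, which reflects nanoparticle disassembly and release of pyrene into the aqueous phase.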

Regarding `Nc1ccn([C@@H]2O[C@H](CO)[C@@H](O)C2(F)F)c(=O)n1` [GEM, gemcitabine], the IC50 in the data set on HCT116 cells was determined as 4.1 nM; in the data set with Colo 205 cells it was 46.4 nM. In data set [1] (12 days after treatment), the “tumor volume lower than PBS treated animals” value was ~ 3 fold. Besides, the median survival time in data set [1] (HCT-116 xenograft, 25 mg.kg^−1 day 0, 2, 4, Kaplan–Meier, n=6) is 21 days. Besides, the plasma half-life in data set [2] was ~ 10 minutes.
For the molecule (VPGAG)160–(YG)6–(CGG)8 [ATBP], the “CAC (critical aggregation concentration)” value in data set [3] came to 3.6 µM.
